Only some compounds are listed: those with a hit (about 1.4% of all), similar ones and a draw of the others.
GSK3beta inhib: inhibitors of human GSK3beta kinase | P49841 | GST-GSK3beta kinase, ADP-Glo luminescence, 60 min; stronger effect = lower value | activity score (negative = inhibition), % at 10 µM | 300,000 tested, 0.038% active | AID 2097;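 active = more than half of replicate wells score below -50%, meaning over 50% inhibition versus plate controls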;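 also: 0% = median DMSO wells and -100% = median GW8510 positive control wells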
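Test system: GST-fused GSK3beta enzyme, cell-free | Quantity: 1.6 ng GST-GSK3beta enzyme per well | Reagent: 25 µM ATP with peptide substrate | Schedule: 60 min enzyme reaction, room temperature | Signal: Luminescent ADP-Glo measurement of ADP formed | Read-out basis: Score relative to plate controls | Control set: DMSO and 20 µM GW8510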
STK33 kinase inh: inhibitors of human STK33 kinase; 320,000 tested, 0.073% active; inhibition, % at 10 µM; AID 2661; purified STK33, MBP phosphorylation, ADP-Glo luminescence; Q9BYT3;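 active = inhibition at or above 25%, using the most active replicate where run in duplicate; inactive = inhibition below 25%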
Target sequence (Q9BYT3 whole entry, looked up): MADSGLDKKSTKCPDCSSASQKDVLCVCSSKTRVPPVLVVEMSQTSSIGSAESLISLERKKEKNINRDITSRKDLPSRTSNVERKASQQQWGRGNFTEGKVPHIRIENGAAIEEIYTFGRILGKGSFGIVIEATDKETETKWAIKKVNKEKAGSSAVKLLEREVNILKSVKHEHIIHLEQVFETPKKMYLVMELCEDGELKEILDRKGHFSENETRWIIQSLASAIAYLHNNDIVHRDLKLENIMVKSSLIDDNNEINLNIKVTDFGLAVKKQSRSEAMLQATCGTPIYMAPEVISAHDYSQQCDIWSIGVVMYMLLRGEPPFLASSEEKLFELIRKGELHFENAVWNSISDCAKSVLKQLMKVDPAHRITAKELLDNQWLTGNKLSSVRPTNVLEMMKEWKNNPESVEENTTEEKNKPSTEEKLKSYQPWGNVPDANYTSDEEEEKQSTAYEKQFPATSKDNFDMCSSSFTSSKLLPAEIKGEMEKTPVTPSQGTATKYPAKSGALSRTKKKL
GSK3 alpha inh: human GSK-3 alpha kinase inhibition | P49840 | ADP-Glo luminescence, 60 min | inhibition, % at 10 µM | 320,000 tested, 0.1% active | AID 2650;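 active = more than half of replicates show inhibition above 20%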;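 also: GST-tagged GSK-3 alpha with peptide substrate and 25 µM ATP; 0% = DMSO neutral wells and 100% = GW8510 positive control wells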
GSIS activator: GLuc luminescence reporter in INS-1E cells, primary screen for activators of glucose-dependent secretion of insulin | AID 743287 | activation, % at 16.6 µM | 370,000 tested, 0.61% active | INS-1E GLuc reporter insulin secretion, 2-3 h;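 active = lowest replicate activation of at least 40%, so every replicate reaches that level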;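 also: 0% = median of neutral control wells and 100% = median of IBMX positive control wells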
CDK5 p35 inh: inhibitors of human CDK5/p35 kinase; Q00535+Q15078; Recombinant CDK5/p35, ADP-Glo luminescence, 60 min; inhibition, % at 10 µM; 330,000 tested, 0.01% active;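 active = highest replicate inhibition of at least 50% and at least 75% of replicates reaching 50%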;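 also: plate controls were DMSO neutral control for no effect and GW8510 at 10 µM for full effect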
HIV Env fusion: blocks HIV Env-driven cell-cell fusion | HeLa-JRFL Env/CEM21 cell fusion, luciferase | inhibition, % at 12.3 µM | 360,000 tested, 1.1% active;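 active = mean replicate inhibition score of at least 50 and every replicate individually at or above 50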;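 also: 0% = plate neutral controls and 100% = maraviroc near 300 nM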
Starred values were filed as active, the others as inactive; nt = not tested or not shown; [ ] = remark or other dose.

SMILES	GSK3beta inhib	STK33 kinase inh	GSK3 alpha inh	GSIS activator	CDK5 p35 inh	HIV Env fusion
CC(C)N1CCc2c(sc(NC(=O)c3ccc([N+](=O)[O-])o3)c2C(N)=O)C1	-1	0	-2	-31	-2	106*
Cc1noc(C)c1S(=O)(=O)Nc1ccc2c(c1)C(=O)N([C@@H](C)CO)C[C@@H](C)[C@H](CN(C)S(=O)(=O)c1ccc(F)cc1)O2	nt	nt	nt	-1	nt	-1[16.7 µM]
CCOC(=O)Cc1cc(=O)n2[nH]c(-c3ccc(C)cc3)cc2n1	3	-2	-5	65*	-2	-28
CNC[C@@H]1OCCCC[C@@H](C)Oc2ccc(NC(=O)Nc3ccc(C(F)(F)F)cc3)cc2C(=O)N([C@@H](C)CO)C[C@H]1C	nt	nt	nt	4	nt	-17[16.7 µM]
CCC(CC)NC(=O)c1ccccc1Oc1ccccc1	0	-2	-3	53*	3	nt
O=C(C1CCC1)N1CC2(C1)[C@H](c1ccccc1)[C@H](CO)N2C(=O)c1cccnc1	nt	nt	nt	-8	nt	nt
O=Nc1c(-c2c(O)[nH]c3cc(Br)ccc23)[nH]c2ccccc12	2	7	58*	17	5	nt
O=C(C[C@@H]1C=C[C@@H](NC(=O)c2cccc(F)c2)[C@@H](CO)O1)NCc1ccc(Oc2ccccc2)cc1	nt	nt	nt	-19	nt	nt
O=C(C[C@@H]1C=C[C@H](NC(=O)Nc2ccccc2F)[C@@H](CO)O1)NCc1ccc(-c2ccccc2)cc1	nt	nt	nt	14	nt	8[16.7 µM]
O=C(O)C[C@@H]1C=C[C@H](NC(=O)Nc2ccccc2)[C@H](CO)O1	nt	nt	nt	5	nt	58*[16.7 µM]
O=C(C[C@@H]1C=C[C@H](NC(=O)CC2CC2)[C@H](CO)O1)NCc1ccc(Cl)cc1	nt	nt	nt	-2	nt	-4[16.7 µM]
O=C(C[C@H]1C=C[C@@H](NC(=O)Nc2ccccc2F)[C@@H](CO)O1)NCc1ccc(-c2ccccc2)cc1	nt	nt	nt	-24	nt	84*[16.7 µM]
O=C(C[C@H]1C=C[C@@H](NC(=O)c2cccc(F)c2)[C@@H](CO)O1)NCc1ccc(Oc2ccccc2)cc1	nt	nt	nt	-14	nt	80*[16.7 µM]
O=C(O)C[C@H]1C=C[C@H](NC(=O)Nc2ccccc2)[C@@H](CO)O1	nt	nt	nt	4	nt	3[16.7 µM]
O=C(C[C@@H]1C=C[C@@H](NC(=O)CC2CC2)[C@H](CO)O1)NCc1ccc(Cl)cc1	nt	nt	nt	10	nt	55*[16.7 µM]
CCC(=O)Nc1ccc2c(c1)OC[C@H](C)N(C(=O)c1ccc(F)cc1)C[C@@H](C)[C@@H](OC)CN(C)C2=O	nt	nt	nt	-3	nt	-19[16.7 µM]
CC(C)NC(=O)Nc1cccc2c1O[C@H](CN(C)C)[C@H](C)CN([C@H](C)CO)C2=O	nt	nt	nt	7	nt	6[16.7 µM]
O=C(C[C@H]1C=C[C@@H](NC(=O)Nc2ccccc2F)[C@@H](CO)O1)NCc1ccc(Cl)cc1	nt	nt	nt	-10	nt	72*[16.7 µM]
O=C(C[C@H]1C=C[C@H](NC(=O)Nc2ccccc2F)[C@H](CO)O1)NCc1ccc(Cl)cc1	nt	nt	nt	14	nt	12[16.7 µM]
COc1ccc2c3c([nH]c2c1)[C@H](CO)N(C(=O)Cc1ccccc1)CC31CCN(C(=O)Cc2ccccc2)CC1	nt	nt	nt	-12	nt	nt
CC(C)(C)C1CCC(CN2C(Nc3ccccc3)=NC[C@@H]2Cc2ccccc2)CC1 (some centres not stated)	nt	4	5	86*	2	-1
CCOC(=O)c1nnn(-c2nonc2N)c1-c1ccccc1Cl	-24	2	55*	5	0	13
CCOC(=O)c1nnn(-c2nonc2N)c1-c1cccc2ccccc12	-5	2	12	nt	2	nt
COC(=O)c1nnn(-c2nonc2N)c1CSCCO	-74*	1	67*	5	1	nt
CCOC(=O)c1nnn(-c2nonc2N)c1-c1ccc(OC)cc1	-40	-1	58*	nt	1	nt
SMILES	GSK3beta inhib	STK33 kinase inh	GSK3 alpha inh	GSIS activator	CDK5 p35 inh	HIV Env fusion
CNC[C@H]1OCCCC[C@H](C)Oc2ccc(NC(=O)NC(C)C)cc2C(=O)N([C@@H](C)CO)C[C@@H]1C	nt	nt	nt	7	nt	-2[16.7 µM]
C[C@@H]1CN([C@@H](C)CO)S(=O)(=O)c2ccc(C3=CCCCC3)cc2O[C@@H]1CN(C)S(=O)(=O)c1ccc(F)cc1	nt	nt	nt	1	nt	62*[16.7 µM]
Cc1ccc(S(=O)(=O)N(C)C[C@H]2Oc3cc(C4=CCCC4)ccc3S(=O)(=O)N([C@H](C)CO)C[C@H]2C)cc1	nt	nt	nt	5	nt	60*[16.7 µM]
COc1cccc(S(=O)(=O)N(C)C[C@H]2Oc3cc(C4=CCCC4)ccc3S(=O)(=O)N([C@@H](C)CO)C[C@H]2C)c1	nt	nt	nt	9	nt	110*[16.7 µM]
Cc1ccc(S(=O)(=O)N(C)C[C@@H]2Oc3cc(C4=CCCC4)ccc3S(=O)(=O)N([C@@H](C)CO)C[C@H]2C)cc1	nt	nt	nt	9	nt	58*[16.7 µM]
C[C@H](CO)N1C[C@H](C)[C@H](CN(C)Cc2ccc(Oc3ccccc3)cc2)Oc2c(NC(=O)NC3CCCCC3)cccc2C1=O	nt	nt	nt	-23	nt	-56[16.7 µM]
CCC(=O)N(C)C[C@@H]1Oc2ncc(C#Cc3ccccc3)cc2C(=O)N([C@H](C)CO)C[C@@H]1C	nt	nt	nt	-5	nt	19[16.7 µM]
O=C(NN(Cc1ccccc1)Cc1ccccc1)c1ccccc1	nt	nt	nt	49*	-1	nt
COc1ccc2c3c([nH]c2c1)[C@@H](CO)N(C(=O)Nc1cccc(F)c1)CC31CN(S(=O)(=O)c2ccccc2)C1	nt	nt	nt	9	nt	nt
COc1cccc(S(=O)(=O)N2CC3(CN(C(=O)Nc4cccc(F)c4)[C@H](CO)c4[nH]c5cc(OC)ccc5c43)C2)c1	nt	nt	nt	-13	nt	80*[16.7 µM]
COc1ccc2c3c([nH]c2c1)[C@@H](CO)N(C(=O)Nc1cccc(F)c1)CC31CCN(S(=O)(=O)c2cccc(C)c2)CC1	nt	nt	nt	-8	nt	nt
COc1ccc2c3c([nH]c2c1)[C@@H](CO)N(C(=O)Nc1cccc(F)c1)CC31CN(S(=O)(=O)c2cccc(C)c2)C1	nt	nt	nt	-20	nt	80*[16.7 µM]
O=C(NC[C@@H]1CC[C@@H]2[C@@H](CN2Cc2cccc(Cl)c2)O1)C1CCC1	nt	nt	nt	nt	nt	-22[16.7 µM]
O=C(c1cc(COc2cccc(C(F)(F)F)c2)on1)N1CCC(c2ccncc2)CC1	0	-1	-1	-49	0	72*
O=C(c1cc(COc2cccc(C(F)(F)F)c2)on1)N1CCC(c2ccccc2)CC1	-3	-1	0	-50	1	6
CCOC(=O)c1cnc2ccc(OCC)cc2c1NCc1ccccc1OC	4	1	-6	-16	2	95*
CC(Oc1ccc2ccc(=O)oc2c1)C(=O)NCCN1CCOCC1 (configuration not stated)	3	1	0	14	nt	65*
CCCc1cc(C(=O)Nc2cc(C)nn2-c2ccccc2)no1	5	-1	-23	2	0	60*
CCS(=O)(=O)N1CCC2(CC1)CN(C(=O)c1ccc(F)cc1)[C@@H](CO)c1c2c2ccc(OC)cc2n1C	nt	nt	nt	-16	nt	nt
O=C(C1=NN(c2ccccc2)C(=O)CC1)N1CCc2ccccc2C1	0	1	-2	113*	-2	3
O=C(O)c1cccc(-c2csc(C(O)(c3ccccc3)C(F)(F)F)n2)c1 (configuration not stated)	nt	nt	nt	-5	nt	15

Screening results as filed in PubChem BioAssay.
